Experimental data taken from ChEMBL document CHEMBL4725345, “DFG-1 Residue Controls Inhibitor Binding Mode and Affinity, Providing a Basis for Rational Design of Kinase Inhibitor Selectivity” (J Med Chem, 2020).
One block for each compound: values may come before it.

Experiments:
[1] = target: T1, Dual specificity protein kinase CLK3 (Homo sapiens, UniProt P49761); details: dose 10.0 µM, time 10.0 min
Target sequence in this assay (P49761 whole entry, looked up): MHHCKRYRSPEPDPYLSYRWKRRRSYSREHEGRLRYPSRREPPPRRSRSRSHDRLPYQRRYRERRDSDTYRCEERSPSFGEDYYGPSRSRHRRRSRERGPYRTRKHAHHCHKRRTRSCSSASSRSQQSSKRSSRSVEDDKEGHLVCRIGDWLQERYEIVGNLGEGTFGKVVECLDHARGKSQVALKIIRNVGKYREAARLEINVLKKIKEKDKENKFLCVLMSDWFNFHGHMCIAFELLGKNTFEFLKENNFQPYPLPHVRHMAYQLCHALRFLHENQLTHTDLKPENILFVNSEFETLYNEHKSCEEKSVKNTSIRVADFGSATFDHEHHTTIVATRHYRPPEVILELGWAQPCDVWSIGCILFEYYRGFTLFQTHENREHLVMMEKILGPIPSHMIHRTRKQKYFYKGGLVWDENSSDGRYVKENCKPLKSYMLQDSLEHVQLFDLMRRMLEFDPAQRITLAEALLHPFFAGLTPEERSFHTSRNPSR

Homo sapiens [2] = species: Homo sapiens; assay: Selectivity ratio of Ki for CLK1 V324A mutant (unknown origin) expressed in HEK293 cells to Ki for wild type CLK1 (unknown origin); format: cell-based
Summary of the method: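 Full-length CLK1 wild type and V324A, NanoLuc-fused (N-terminal for WT, C-terminal for mutant), transfected into HEK293T cells and expressed for 20 h at 37 °C, 5% CO2. Cells in Opti-MEM were incubated 2 h with serially varied inhibitor plus 1 μM Tracer K5. BRET was read at 450/610 nm, and mBU was fitted to give IC50. […] Biological duplicates; mutant/WT Ki ratio.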

[3] = target: Dual specificity protein kinase CLK2 (Homo sapiens) (UniProt P49760); details: dose 10.0 µM, time 10.0 min
Sequence of Dual specificity protein kinase CLK2 (Homo sapiens) (P49760 whole entry, looked up): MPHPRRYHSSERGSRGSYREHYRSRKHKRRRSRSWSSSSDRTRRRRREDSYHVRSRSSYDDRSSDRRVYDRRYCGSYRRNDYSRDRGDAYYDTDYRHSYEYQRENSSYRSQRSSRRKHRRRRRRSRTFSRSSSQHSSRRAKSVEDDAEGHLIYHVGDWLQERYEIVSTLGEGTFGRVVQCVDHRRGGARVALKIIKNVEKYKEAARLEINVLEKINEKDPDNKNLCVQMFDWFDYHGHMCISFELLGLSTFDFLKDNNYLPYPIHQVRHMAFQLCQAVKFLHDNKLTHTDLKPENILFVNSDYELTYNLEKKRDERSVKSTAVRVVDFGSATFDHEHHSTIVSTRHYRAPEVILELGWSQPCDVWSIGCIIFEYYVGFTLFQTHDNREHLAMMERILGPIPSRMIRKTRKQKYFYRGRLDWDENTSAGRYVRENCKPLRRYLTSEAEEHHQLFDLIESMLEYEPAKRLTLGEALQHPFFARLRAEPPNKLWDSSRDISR

Homo sapiens [4] = species: Homo sapiens; assay: Binding affinity to CLK1 V324A mutant (unknown origin) assessed as change in melting temperature at 10 uM incubated for 10 mins using SYPRO orange dye by RT-PCR-based fluorescence assay
Summary of the method: (§1)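 Recombinant kinase domain at 2 μM in 10 mM HEPES pH 7.5, 500 mM NaCl, mixed with 10 μM inhibitor for 10 min at room temperature; SYPRO orange added at 1:1000; temperature-dependent unfolding fluorescence read on a real-time PCR instrument; Tm shift derived by a previously described method.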

Homo sapiens [5] = species: Homo sapiens; assay: Binding affinity to CLK3 A319V mutant (unknown origin) assessed as change in melting temperature at 10 uM incubated for 10 mins using SYPRO orange dye by RT-PCR-based fluorescence assay
Summary of the method: as §1

[6] = target: T2, Dual specificity protein kinase CLK4 (Homo sapiens, UniProt Q9HAZ1); details: dose 10.0 µM, time 10.0 min
Target sequence in this assay (Q9HAZ1 whole entry, looked up): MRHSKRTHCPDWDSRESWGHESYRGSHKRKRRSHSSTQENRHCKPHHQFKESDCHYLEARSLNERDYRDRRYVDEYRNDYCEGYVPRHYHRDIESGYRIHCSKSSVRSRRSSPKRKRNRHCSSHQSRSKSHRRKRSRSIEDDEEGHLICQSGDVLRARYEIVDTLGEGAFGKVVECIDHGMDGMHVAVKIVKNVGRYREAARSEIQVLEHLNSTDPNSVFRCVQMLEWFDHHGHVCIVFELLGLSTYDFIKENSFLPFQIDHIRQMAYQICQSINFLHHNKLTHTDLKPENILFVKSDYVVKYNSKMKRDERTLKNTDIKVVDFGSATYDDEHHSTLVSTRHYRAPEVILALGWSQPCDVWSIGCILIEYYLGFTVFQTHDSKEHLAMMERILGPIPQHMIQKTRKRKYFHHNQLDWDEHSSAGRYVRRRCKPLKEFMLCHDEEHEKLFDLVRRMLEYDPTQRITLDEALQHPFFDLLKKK

[7] = target: T3, Dual specificity protein kinase CLK1 (Homo sapiens, UniProt P49759); details: dose 10.0 µM, time 10.0 min
Target sequence in this assay (P49759 whole entry, looked up): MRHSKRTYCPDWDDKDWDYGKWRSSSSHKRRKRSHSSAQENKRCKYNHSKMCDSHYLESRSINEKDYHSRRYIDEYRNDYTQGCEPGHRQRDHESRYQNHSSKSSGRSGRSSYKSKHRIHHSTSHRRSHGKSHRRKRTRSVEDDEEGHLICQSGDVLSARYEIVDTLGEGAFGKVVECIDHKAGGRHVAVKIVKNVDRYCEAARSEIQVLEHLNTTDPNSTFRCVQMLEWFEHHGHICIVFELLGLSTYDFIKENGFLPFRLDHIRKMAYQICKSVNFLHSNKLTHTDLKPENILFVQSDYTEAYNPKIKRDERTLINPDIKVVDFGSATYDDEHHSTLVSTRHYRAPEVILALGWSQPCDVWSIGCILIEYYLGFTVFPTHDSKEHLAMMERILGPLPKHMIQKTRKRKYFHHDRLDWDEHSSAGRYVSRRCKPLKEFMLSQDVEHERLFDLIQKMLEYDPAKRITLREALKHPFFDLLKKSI

[8] = target: Dual specificity tyrosine-phosphorylation-regulated kinase 2 (Homo sapiens, UniProt Q92630); assay: Inhibition of human DYRK2 by radiometric assay
[9] = target: T4, Serine/threonine-protein kinase haspin (Homo sapiens) (UniProt Q8TF76); assay: Inhibition of human Haspin assessed as residual activity at 1 uM relative to control
T4 sequence (whole entry): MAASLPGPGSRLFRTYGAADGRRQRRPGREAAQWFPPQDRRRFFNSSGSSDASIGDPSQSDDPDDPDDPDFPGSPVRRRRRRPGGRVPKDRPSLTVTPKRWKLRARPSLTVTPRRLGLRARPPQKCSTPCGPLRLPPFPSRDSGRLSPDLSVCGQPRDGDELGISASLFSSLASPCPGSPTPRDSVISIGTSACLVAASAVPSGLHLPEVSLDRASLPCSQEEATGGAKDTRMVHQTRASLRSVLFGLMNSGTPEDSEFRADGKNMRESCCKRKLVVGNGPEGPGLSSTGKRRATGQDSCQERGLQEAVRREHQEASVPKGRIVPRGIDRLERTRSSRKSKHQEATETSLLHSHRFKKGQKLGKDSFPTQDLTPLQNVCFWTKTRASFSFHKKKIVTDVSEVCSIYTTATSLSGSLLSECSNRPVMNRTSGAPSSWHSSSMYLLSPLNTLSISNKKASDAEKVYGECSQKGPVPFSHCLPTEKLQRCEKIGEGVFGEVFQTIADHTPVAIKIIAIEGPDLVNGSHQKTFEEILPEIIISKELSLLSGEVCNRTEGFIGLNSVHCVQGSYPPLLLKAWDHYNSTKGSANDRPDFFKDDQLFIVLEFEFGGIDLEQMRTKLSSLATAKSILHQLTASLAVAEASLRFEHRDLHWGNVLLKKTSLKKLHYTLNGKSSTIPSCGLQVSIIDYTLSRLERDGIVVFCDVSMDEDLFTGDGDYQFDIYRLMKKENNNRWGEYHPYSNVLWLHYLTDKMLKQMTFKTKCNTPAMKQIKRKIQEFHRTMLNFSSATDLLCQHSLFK

[10] = target: Interleukin-1 receptor-associated kinase 4 (Homo sapiens) (UniProt Q9NWZ3); assay: Inhibition of human IRAK4 assessed as residual activity at 1 uM relative to control
[11] = target: High affinity nerve growth factor receptor (Homo sapiens) (UniProt P04629); assay: Inhibition of human TrkA assessed as residual activity at 1 uM relative to control
Sequence of High affinity nerve growth factor receptor (Homo sapiens) (P04629 33-796 limits assumed): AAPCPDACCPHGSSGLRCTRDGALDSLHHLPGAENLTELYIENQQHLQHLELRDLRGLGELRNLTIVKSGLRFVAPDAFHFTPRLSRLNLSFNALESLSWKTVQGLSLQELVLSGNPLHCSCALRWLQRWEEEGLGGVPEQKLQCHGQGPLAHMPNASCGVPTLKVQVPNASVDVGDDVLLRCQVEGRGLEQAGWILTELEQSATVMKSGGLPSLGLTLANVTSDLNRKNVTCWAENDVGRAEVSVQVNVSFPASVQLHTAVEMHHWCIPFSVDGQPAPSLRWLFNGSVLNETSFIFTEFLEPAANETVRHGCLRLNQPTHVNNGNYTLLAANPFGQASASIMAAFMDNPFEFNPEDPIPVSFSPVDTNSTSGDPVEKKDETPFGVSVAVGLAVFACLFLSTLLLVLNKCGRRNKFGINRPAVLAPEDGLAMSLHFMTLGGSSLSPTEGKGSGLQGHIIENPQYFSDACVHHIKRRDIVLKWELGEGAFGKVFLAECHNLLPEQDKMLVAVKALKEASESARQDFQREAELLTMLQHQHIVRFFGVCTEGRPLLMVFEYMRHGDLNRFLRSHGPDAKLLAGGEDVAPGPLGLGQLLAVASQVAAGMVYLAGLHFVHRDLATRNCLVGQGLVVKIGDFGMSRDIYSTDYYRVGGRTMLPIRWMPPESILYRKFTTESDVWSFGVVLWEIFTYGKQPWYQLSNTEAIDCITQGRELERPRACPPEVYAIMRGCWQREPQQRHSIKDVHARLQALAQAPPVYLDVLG

[12] = target: Homeodomain-interacting protein kinase 3 (Homo sapiens, UniProt Q9H422); assay: Inhibition of human HIPK3 by radiometric assay
[13] = target: Glycogen synthase kinase-3 beta (Homo sapiens) (UniProt P49841); assay: Inhibition of human GSK3B assessed as residual activity at 1 uM relative to control
Sequence of Glycogen synthase kinase-3 beta (Homo sapiens) (P49841 whole entry, looked up): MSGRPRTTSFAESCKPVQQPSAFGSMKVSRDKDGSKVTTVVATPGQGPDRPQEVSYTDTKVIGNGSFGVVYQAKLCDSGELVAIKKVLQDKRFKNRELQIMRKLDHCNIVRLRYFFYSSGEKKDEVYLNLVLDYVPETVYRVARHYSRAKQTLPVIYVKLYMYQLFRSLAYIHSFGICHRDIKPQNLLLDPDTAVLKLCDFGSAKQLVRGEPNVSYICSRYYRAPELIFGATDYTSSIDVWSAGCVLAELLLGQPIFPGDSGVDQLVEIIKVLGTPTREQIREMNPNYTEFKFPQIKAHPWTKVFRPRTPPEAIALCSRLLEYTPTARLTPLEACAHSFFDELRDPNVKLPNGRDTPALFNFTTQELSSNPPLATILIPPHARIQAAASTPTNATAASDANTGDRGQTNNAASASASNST

[14] = target: Homeodomain-interacting protein kinase 2 (Homo sapiens, UniProt Q9H2X6); assay: Inhibition of human HIPK2 by radiometric assay
Sequence of Homeodomain-interacting protein kinase 2 (Q9H2X6 whole entry): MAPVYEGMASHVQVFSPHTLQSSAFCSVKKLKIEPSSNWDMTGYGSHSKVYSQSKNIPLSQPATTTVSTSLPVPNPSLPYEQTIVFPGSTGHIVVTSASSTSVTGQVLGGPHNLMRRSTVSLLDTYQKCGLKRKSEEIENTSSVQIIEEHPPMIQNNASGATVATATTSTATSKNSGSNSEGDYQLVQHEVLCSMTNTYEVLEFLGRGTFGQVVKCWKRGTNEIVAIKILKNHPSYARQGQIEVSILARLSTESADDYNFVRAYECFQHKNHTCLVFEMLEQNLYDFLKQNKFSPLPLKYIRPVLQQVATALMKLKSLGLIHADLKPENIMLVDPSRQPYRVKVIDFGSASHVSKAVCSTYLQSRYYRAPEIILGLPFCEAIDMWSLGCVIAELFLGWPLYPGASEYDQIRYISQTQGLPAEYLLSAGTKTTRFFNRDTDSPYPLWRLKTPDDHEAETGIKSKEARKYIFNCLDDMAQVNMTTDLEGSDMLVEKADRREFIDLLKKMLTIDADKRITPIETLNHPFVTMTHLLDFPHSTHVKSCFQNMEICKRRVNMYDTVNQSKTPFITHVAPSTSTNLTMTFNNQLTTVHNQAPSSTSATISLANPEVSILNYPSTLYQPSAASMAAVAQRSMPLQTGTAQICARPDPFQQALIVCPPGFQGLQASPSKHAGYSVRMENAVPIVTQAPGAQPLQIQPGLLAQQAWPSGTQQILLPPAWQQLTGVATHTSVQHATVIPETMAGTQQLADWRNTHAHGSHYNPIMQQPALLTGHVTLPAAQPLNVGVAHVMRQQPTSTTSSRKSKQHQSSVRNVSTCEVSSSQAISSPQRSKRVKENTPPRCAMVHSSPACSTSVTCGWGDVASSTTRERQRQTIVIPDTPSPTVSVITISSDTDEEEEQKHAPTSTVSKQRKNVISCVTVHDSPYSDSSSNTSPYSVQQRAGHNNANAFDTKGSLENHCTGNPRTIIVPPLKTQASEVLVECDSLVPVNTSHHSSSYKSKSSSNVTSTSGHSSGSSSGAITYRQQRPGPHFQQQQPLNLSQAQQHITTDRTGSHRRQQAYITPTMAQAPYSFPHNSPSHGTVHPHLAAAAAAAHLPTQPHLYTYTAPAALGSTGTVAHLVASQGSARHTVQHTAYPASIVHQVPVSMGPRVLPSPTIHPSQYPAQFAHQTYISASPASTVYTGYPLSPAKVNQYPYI

[15] = target: T5, Dual specificity tyrosine-phosphorylation-regulated kinase 1A (Homo sapiens, UniProt Q13627); assay: Inhibition of DYRK1A (unknown origin) by radiometric assay
[16] = target: Homeodomain-interacting protein kinase 1 (Homo sapiens, UniProt Q86Z02); assay: Inhibition of human HIPK1 by radiometric assay
[17] = target: T2, Dual specificity protein kinase CLK4; assay: Inhibition of human CLK4 by radiometric assay
Target sequence in this assay (Q9HAZ1 whole entry): as the sequence (Q9HAZ1 whole entry, looked up) above

[18] = target: Serine/threonine-protein kinase 17A (Homo sapiens) (UniProt Q9UEE5); assay: Binding affinity to DRAK1 (unknown origin) assessed as change in melting temperature at 10 uM incubated for 10 mins using SYPRO orange dye by RT-PCR-based fluorescence assay
Summary of the method: as §1

[19] = target: T3, Dual specificity protein kinase CLK1; assay: Inhibition of full length wild type CLK1 (unknown origin) expressed in HEK293 cells incubated for 2 hrs followed by NanoBRET NanoGlo Substrate addition by NanoBRET assay; format: cell-based
[20] = target: Tyrosine-protein kinase Fes/Fps (Homo sapiens) (UniProt P07332); assay: Binding affinity to FES (unknown origin) assessed as change in melting temperature at 10 uM incubated for 10 mins using SYPRO orange dye by RT-PCR-based fluorescence assay
Summary of the method: as §1

[21] = Inhibition of recombinant CLK3 A319V mutant (unknown origin) using Ac-ERMRPRKRQGSVdP(Sox)G-NH2 as substrate after 5 mins by Omnia Kinase Assay; design: species or system Homo sapiens
[22] = Inhibition of CLK1 V324A mutant (unknown origin) expressed in HEK293 cells incubated for 2 hrs followed by NanoBRET NanoGlo Substrate addition by NanoBRET assay; format: cell-based, Homo sapiens
[23] = target: cGMP-dependent protein kinase 1 (Homo sapiens) (UniProt Q13976); details: dose 10.0 µM, time 10.0 min
[24] = target: cAMP-dependent protein kinase catalytic subunit PRKX (Homo sapiens) (UniProt P51817); assay: Binding affinity to PRKX (unknown origin) assessed as change in melting temperature at 10 uM incubated for 10 mins using SYPRO orange dye by RT-PCR-based fluorescence assay
Summary of the method: as §1

[25] = target: Serine/threonine-protein kinase 33 (Homo sapiens) (UniProt Q9BYT3); assay: Binding affinity to STK33 (unknown origin) assessed as change in melting temperature at 10 uM incubated for 10 mins using SYPRO orange dye by RT-PCR-based fluorescence assay
Summary of the method: as §1

[26] = target: T1, Dual specificity protein kinase CLK3; assay: Inhibition of recombinant CLK3 (unknown origin) using Ac-ERMRPRKRQGSVdP(Sox)G-NH2 as substrate after 5 mins by Omnia Kinase Assay
[27] = target: Casein kinase II subunit alpha' (Homo sapiens) (UniProt P19784); assay: Binding affinity to CK2A2 (unknown origin) assessed as change in melting temperature at 10 uM incubated for 10 mins using SYPRO orange dye by RT-PCR-based fluorescence assay
Summary of the method: as §1

[28] = target: T4, Serine/threonine-protein kinase haspin (Homo sapiens); assay: Binding affinity to haspin (unknown origin) assessed as change in melting temperature at 10 uM incubated for 10 mins using SYPRO orange dye by RT-PCR-based fluorescence assay
Summary of the method: as §1

[29] = target: T6, Dual specificity tyrosine-phosphorylation-regulated kinase 2 (Homo sapiens) (UniProt Q92630); assay: Binding affinity to DYRK2 (unknown origin) assessed as change in melting temperature at 10 uM incubated for 10 mins using SYPRO orange dye by RT-PCR-based fluorescence assay
T6 sequence (whole entry): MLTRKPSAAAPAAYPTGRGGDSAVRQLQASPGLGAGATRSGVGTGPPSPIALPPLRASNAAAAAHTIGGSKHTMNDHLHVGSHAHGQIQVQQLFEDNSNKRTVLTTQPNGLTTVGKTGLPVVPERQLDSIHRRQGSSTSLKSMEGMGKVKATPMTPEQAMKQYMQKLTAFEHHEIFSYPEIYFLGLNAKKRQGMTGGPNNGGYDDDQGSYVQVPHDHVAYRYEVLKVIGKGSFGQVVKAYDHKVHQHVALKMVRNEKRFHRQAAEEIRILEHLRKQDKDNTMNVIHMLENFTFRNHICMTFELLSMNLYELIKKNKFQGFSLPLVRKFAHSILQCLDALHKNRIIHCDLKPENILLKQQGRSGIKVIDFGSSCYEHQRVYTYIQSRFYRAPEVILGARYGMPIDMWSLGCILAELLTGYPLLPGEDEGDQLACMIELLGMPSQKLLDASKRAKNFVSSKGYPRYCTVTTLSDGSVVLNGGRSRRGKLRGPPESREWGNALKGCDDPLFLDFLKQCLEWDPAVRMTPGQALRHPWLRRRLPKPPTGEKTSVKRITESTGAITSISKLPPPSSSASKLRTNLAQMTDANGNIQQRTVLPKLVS
Summary of the method: as §1

[30] = target: Serine/threonine-protein kinase pim-3 (Homo sapiens) (UniProt Q86V86); assay: Binding affinity to PIM3 (unknown origin) assessed as change in melting temperature at 10 uM incubated for 10 mins using SYPRO orange dye by RT-PCR-based fluorescence assay
Summary of the method: as §1

[31] = target: Serine/threonine-protein kinase 17B (Homo sapiens) (UniProt O94768); assay: Binding affinity to DRAK2 (unknown origin) assessed as change in melting temperature at 10 uM incubated for 10 mins using SYPRO orange dye by RT-PCR-based fluorescence assay
Summary of the method: as §1

[32] = target: T5, Dual specificity tyrosine-phosphorylation-regulated kinase 1A; details: dose 10.0 µM, time 10.0 min
[33] = target: Casein kinase I isoform epsilon (Homo sapiens) (UniProt P49674); assay: Binding affinity to CSNK1E (unknown origin) assessed as change in melting temperature at 10 uM incubated for 10 mins using SYPRO orange dye by RT-PCR-based fluorescence assay
Summary of the method: as §1

[34] = target: Serine/threonine-protein kinase pim-1 (Homo sapiens) (UniProt P11309); assay: Binding affinity to PIM1 (unknown origin) assessed as change in melting temperature at 10 uM incubated for 10 mins using SYPRO orange dye by RT-PCR-based fluorescence assay
Sequence of Serine/threonine-protein kinase pim-1 (Homo sapiens) (P11309 whole entry, looked up): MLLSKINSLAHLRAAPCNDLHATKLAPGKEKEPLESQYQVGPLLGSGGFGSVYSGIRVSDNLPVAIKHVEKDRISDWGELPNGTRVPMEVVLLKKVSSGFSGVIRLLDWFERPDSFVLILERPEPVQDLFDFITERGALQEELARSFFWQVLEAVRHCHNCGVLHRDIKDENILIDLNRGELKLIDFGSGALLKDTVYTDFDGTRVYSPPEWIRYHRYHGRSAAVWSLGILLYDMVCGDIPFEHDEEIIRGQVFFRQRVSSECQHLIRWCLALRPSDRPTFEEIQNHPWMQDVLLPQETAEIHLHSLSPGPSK

SMILES: CCOc1ccc2c(-c3ccnc(Nc4cc(OC)cc(C(F)(F)F)c4)n3)cnn2n1
ΔTm [1]: 2 °C | Ratio Ki (Homo sapiens [2]): 9 | ΔTm [3]: 8.4 °C | ΔTm (Homo sapiens [4]): 2.5 °C | ΔTm (Homo sapiens [5]): 5.5 °C | ΔTm [6]: 9 °C | ΔTm [7]: 9 °C

SMILES: Cn1cc(-c2ccc3occ(-c4cccc(-c5ccncc5)c4)c3n2)cn1
IC50 [8]: 1310 nM | Activity [9]: < 50% | Activity [10]: < 50% | Activity [11]: < 50% | IC50 [12]: 159 nM | Activity [13]: < 50% | IC50 [14]: 29 nM | IC50 [15]: 213 nM | IC50 [16]: 187 nM | IC50 [17]: 12 nM

SMILES: Cn1c2c(c3ccc(Cl)c(Cl)c31)C(C#N)C1(CCNCC1)NC2=O (stereo unspecified)
ΔTm [18]: > 4 °C | ΔTm [1]: 1.4 °C | Ratio Ki (Homo sapiens [2]): 20.6 | ΔTm [3]: 3.5 °C | Ki [19]: 140 nM | ΔTm [20]: > 4 °C | Ki [21]: 850 nM | Ki [22]: 2810 nM | ΔTm [23]: > 6 °C | ΔTm [24]: > 4 °C | ΔTm [25]: > 4 °C | ΔTm [6]: > 4 °C | Ki [26]: 26900 nM | ΔTm [27]: > 4 °C | ΔTm [28]: > 4 °C

SMILES: CCN1/C(=C\C(C)=O)Sc2ccc(OC)cc21
ΔTm [1]: 3 °C | ΔTm [3]: > 4 °C | Ki [21]: 320 nM | ΔTm [32]: > 6 °C | ΔTm [29]: > 6 °C | ΔTm [30]: > 4 °C | ΔTm [33]: > 4 °C | ΔTm [34]: > 4 °C | ΔTm [6]: > 6 °C | ΔTm [7]: > 6 °C

SMILES: CCOC(=O)c1c(/C(C#N)=C/N)c2ccc(Cl)c(Cl)c2n1C
Ratio Ki (Homo sapiens [2]): 9

Now from value to compound:

ΔTm [1]: 4.8 °C | ΔTm [3]: 8.3 °C | ΔTm [7]: 12.3 °C
SMILES: Cn1cc(-c2ccc3occ(-c4cccc(Oc5ccccc5)c4)c3n2)cn1

ΔTm [1]: 2.3 °C | ΔTm [3]: 4.9 °C | ΔTm [6]: 10.1 °C | ΔTm [7]: 9.8 °C
SMILES: O=C1NCc2ccc3c(-c4cccc(Cl)c4)c[nH]c3c21

ΔTm [3]: > 6 °C | ΔTm [29]: > 6 °C | ΔTm [30]: > 4 °C | ΔTm [31]: > 6 °C | ΔTm [7]: > 6 °C
SMILES: Nc1nccc(-c2ccc3noc(-c4ccc(Cl)cc4)c3c2)n1

ΔTm [1]: 3.4 °C | ΔTm [3]: 7 °C | ΔTm (Homo sapiens [4]): 3.8 °C | ΔTm (Homo sapiens [5]): 9.2 °C | ΔTm [6]: 9.6 °C | ΔTm [7]: 10.3 °C
SMILES: COC(=N)c1nc2ccc3ncnc(Nc4ccc(OC)cc4F)c3c2s1
